Tested on: MS2 coat protein
Test: apparent Kd, MS2 coat protein; higher = weaker binding; RNA-MaP array; FMN 200 µM where present
Procedure, shortened: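 Designs were transcribed by stalled E. coli RNA polymerase on Illumina sequencing-chip clusters. They were titrated with SNAP-549-labelled MS2 coat protein from 0.7 or 1.5 nM, doubling to 3 µM, in 100 mM Tris-HCl pH 7.5, 80 mM KCl, 4 mM MgCl2, BSA, DTT, yeast tRNA and Tween-20, without and then with constant ligand. The apparent Kd is the median of filtered per-cluster fits after normalisation of green signal to red-channel RNA signal and control-cluster median Fmax.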

[1] = designed as: OFF switch for flavin mononucleotide, no ligand
[2] = ligand present: flavin mononucleotide, designed as: OFF switch for flavin mononucleotide
[3] = designed as: ON switch for flavin mononucleotide, no ligand
[4] = ligand present: flavin mononucleotide, designed as: ON switch for flavin mononucleotide

Sequence	apparent Kd [1] [nM]	apparent Kd [2] [nM]	apparent Kd [3] [nM]	apparent Kd [4] [nM]
AAUUCACAUGAGGAUCACCCAUGUCAGGAUAUGGUUUUAUUUUUUUCUUUUCUUGAUUCCAGAAGGGACAGCUA	108	59.2		
AACCUACAUGAGGAUCACCCAUGUGAGGAUAUAUUGGUAUGGAUGUUAUUUUGUAGAGGUAGAAGGCGCGUGAU	15.4	15.4		
CAAUUUAUGUCAGGAUAUACAAUACAAUGAUUAGUAGAAGGGAUUAAUACAUGAGGAUCACCCAUGUCAUGUGUCAUCGUACCC	28.1	23.3		
CUGAUUUGCUAGAAGGGUGACAUGAGGAUCACCCAUGUGCGGGCAGACCUAUCUUCAUGCCCGCCACAGGAUAUAGCAAUUCGC			38.3	48.2
UGGUACUAGGGAGGAUAUGGGAAGAUACAUGAGGAUCACCCAUGUUUAAGAAUGCCGAGCGGCAACUAGAAGGCCCUAGUACCU			479	20.8
GCAGCUAAUGCAGGAUAUCAGCACGUGUAGUGCUGAGAAGGGCACAUGAGGAUCACCCAUGUGAUCAAUCAAUGUUAAUGCUGC	9.43	38.3		
AAUAACAGAGGAUAUACUGUUUUAUGUGUUUAUUGUUUUGAACAUGAGGAUCACCCAUGUAGAAGGCUGAGUAA	27.8	28.2		
AAAAAAAAAACUGAGGAUAUGAAAUAAUAGACAUGAGGAUCACCCAUGUUUUCGGUCGAAAAAAUGCAGAAGGCAGAAAAAAAAAA			31.6	29.1
GGAUAGGACAGAGGAUAUACGUGCUAGAGAUACUAGCAAAAUAUCCUCACAUGAGGAUCACCCAUGUAGAAGGCUGUCCUAUCG	18.1	79		
GUGGUCAGACAUGAGGAUCACCCAUGUGGAAUAAAUAAGGAGAAGGAUAUGGAAUAUAGGAUAUACCAGAAGGUCUGGUUGGUG			79	90.7
UAGCUUGACGCAGGAUAUCCAAGGCUGAAAUGAGGAGAAGGGCGCCAAACAUGAGGAUCACCCAUGUAUUAUGCAGGGUCCUCG	302	152		
ACGUGUCGUGUAGGAUAUGACACAGGAAACUGGUCAGAAGGACAUGAGGAUCACCCAUGUAGAGUGUGUUAGGAUGACGUAUGC	51.9	199		
UAGAGUCUUGAGGAUAUUGGUACGUACCGGUCCCAAGAAGGCGAGACAUGAGGAUCACCCAUGUGACCGUGAGC	31.9	47.8		
CUGUUAUAGGUCCAUUUUUACAACAUGAGGAUCACCCAUGUGCAGGAUAUCGUGUUAAUUUUCAUCGAGAAGGGCAUAGUCACG	31.5	61.2		
GUCAGCUCGUGAGGAUAUACAACACUGCUGCGGCAGUGUAUUAAGAUCACAUGAGGAUCACCCAUGUAGAAGGCACGAGCUGAU	13.7	262		
AAGAAGUCAGGAUAUCCAGCUCGUCACUUGCGUGAUGAGUUGGAGAAGGGACAUGAGGAUCACCCAUGUAAAGC	47.9	45.7		
UCAUUGAUUGUGAGGAUAUCGAUGUGAUGGUUUGUCGAGAAGGCACAUGAGGAUCACCCAUGUUUGUUUGGGCU	494	253		
UAUUGAUAAUAUUUUCACAUGAGGAUCACCCAUGUCGCUCGACAGGAUAUAUUUUAUUUGUUUAAGUAGAAGGGUCGCAGAUUU			143	109
UUAUUAGCAGGAUAUAUCCAGGAUUACAUGAGGAUCACCCAUGUGACCGCUUGAGAUUCUAUAGAAGGGCUUUAUU	29.6	29.8		
GAUAAAGGAGUAGGAUAUGCACAUGGUAGGCUUAUCUUUAUGGCGACAUGAGGAUCACCCAUGUUGCAGAAGGGCUUCCCAUUG	34	25.9		
GUGGUUGUCGUAGGAUAUGUAGGAUAUUCCUACAUGAGGAUCACCCAUGUUCGCAUGGAAGAAGGACAGAAGGACGAUGACCAA			1160	9.11
CGGAGGUCAGGAUAUGCAUGGCGGGACUUGCGUCGUGGCGUGCAGAAGGGACAUGAGGAUCACCCAUGUGGAGG	155	267		
CCUUUGAAGAUCCAAAAUUUCGACAUGAGGAUCACCCAUGUGCAGGAUAUCGUGCCAGUGAUGUACGAGAAGGGCAGACUCUGC	132	158		
AUACCUUAUGAGAAGGCGAUCAUGAAACAUGAUCGAGGAUAUCAUGUAAACAUGAGGAUCACCCAUGUAUGGGUAUUAUGGUAU			57.4	10.9

Sequence	apparent Kd [1] [nM]	apparent Kd [2] [nM]	apparent Kd [3] [nM]	apparent Kd [4] [nM]
AAGAAGUCAGGAUAUGCUGCUCGUCACUUGCGUGAUGAGUAGCAGAAGGGACAUGAGGAUCACCCAUGUAAAGG	164	356		
AAUAAGUCAGGAUAUACUAUGUCAGGAGAGAGACUGACUAUGUAGAAGGGACAUGAGGAUCACCCAUGUAAUAA	28.6	35.9		
GAUCAACAUGAGGAUCACCCAUGUGAGGAUAUGAUACUAUGUACUUCGGUACAUAGUAUCAGAAGGCAUGUAAA	50.1	42.5		
GGAAAACAUGAGGAUCACCCAUGUGAGGAUAUCGAUGUCCAAAAAGAAGUGCGGGACUCGAGAAGGCACUUGGA	52.7	37.5		
GGUUACAAGUAAGGAUAUGCAUAUGAAACAUAUGCAGAAGGUACAUGAGGAUCACCCAUGUUAUUGCAAAGCGAAUAAGUAACC	15.6	20.9		
GUAUCAUACCAAGGAUAUUUAGGACUUGUAUAGACAUGAGGAUCACCCAUGUGGCGUUAGUCACGGGAGAAGGUGGUAUGAUAC			88.4	17.5
CCCGGGCCUGUGAGGAUAUCGGGCCCGAAAGGGUUUGAGAAGGCACAUGAGGAUCACCCAUGUAAGGGUUUGGG	33.8	24.7		
UGUGUUAUUGGAGGAUAUCGAUAUCAAACAUGAGGAUCACCCAUGUUGAGGAUCACACAUGUACAUGAGAAGGCCGACGUAGUG			13.3	14.5
AUGGAUAUCACAGGAUAUGAUAUGGAUACCAUAUCAGAAGGGUGAUCCAUCCUCUGUAAAUACAUGAGGAUCACCCAUGUGUCC			15.6	15.6
UGUCGGACCAGAGGAUAUUACAUGAGGAUCACCCAUGUAUGAACCAAUAGCUGGAAACAGCAAUGUAAGAAGGCUGCUCCGACA	9.74	105		
CUCGUGUUAGGAUAUCGUGGCUGGGCUGGGACGUCCGAUCGCGAGAAGGGACAUGAGGAUCACCCAUGUAAAAC	36.7	86		
GCCAACUUAUGAGGAUAUGGCACCUUAUUGGUGCCAGAAGGCAUGUCAAUUGACAUGAGGAUCACCCAUGUAUUAUAGUUGGCA			700	108
GUGUACAUUCGAGGAUAUCGGAGAGAGAUCAUUCGAGAAGGCGAUUCAUGAUGUAUUAUCCUGGACAUGAGGAUCACCCAUGUG			109	74.6
AAUAAACUCACAGGAUAUAGCAUAGGUCGCGUGAACUUACAGGCGACGAUGCUAGAAGGGUGACCACAUGAGGAUCACCCAUGU			892	172
CUUCUGUCAGGAUAUGCGAAUCACCACUGGGUCAGCGGUGAGCAGAAGGGACAUGAGGAUCACCCAUGUAAAGU	40.5	171		
ACGUACUGAGGAUAUACGAACAUGUCAAAAGACGUGAAGGGACAUGAGGAUCACCCAUGUAGAAGGCAGUACGA	42.2	194		
CCAGAGAUAUGAGGAUAUCGAGUGGAAUACACUCGAGAAGGCAUGUGAAAACAUGAGGAUCACCCAUGUAUGAUCUACUCUGGA			52.2	24.4
CAUUUACAGGGAGGAUAUACAUGAGGAUCACCCAUGUCAUCAUAUGAUAUUUCUUUUGUAUGAGUGUAGAAGGCCCAACUACCA	19.2	18.4		
GGUUGUCAUAGUCAUCCUUUCCGUACAUGAGGAUCACCCAUGUAGGAUAUGCUACUCAAAGAGUAGCAGAAGGGCGUGUGUCUU	17.2	18.8		
GAAGAUAUAGGAUAUACAUGAGGAUCACCCAUGUGAGUACGCAAGGCUAGAUCGCUUUGUAGAAGGAUAUACCG	38.5	40.8		
GGGUACAUCGGAGGAUAUCAUGUAAAUACAUGAGGAUCACCCAUGUCGAUGGAGACAUCGGAGAUUGAGAAGGCCGAUGUACCU			152	8.75
CAUCAGUGAGGAUAUCGGGCCUGUGGCUGCUCAGCCCGGUUCGAGAAGGCACAUGAGGAUCACCCAUGUGACGU	20.4	46.8		
UACGGGUCAGGAUAUGCGAGAGAGUGGGAAAUAGGAAGGUAGCAGAAGGGACAUGAGGAUCACCCAUGUGAGGC	24.3	29.5		
AUCUAAGAAUUAAUUGUGACUGACAGAAGGCAAUAGUAUGUGACCGACAUGAGGAUCACCCAUGUUGAGGAUAUGUCUUGCUAC	7.02	22.4		

Source: the EternaBench riboswitch data
